Test results as given in ChEMBL document CHEMBL1144414, “C-5-disubstituted barbiturates as potential molecular probes for noninvasive matrix metalloproteinase imaging” (J Med Chem, 2005).

Columns and labels:
[1] = species: Homo sapiens; test: Ratio of IC50 for human Matrix metalloprotease 2 binding and Matrix metalloprotease 9
[2] = molecular target: T1, 72 kDa type IV collagenase (Homo sapiens, UniProt P08253); test: In vitro inhibition of human Matrix metalloprotease 2
Summary of the method: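 Human active MMP-2 (1 nM) preincubated with inhibitor (10 pM to 1 mM) in 50 mM Tris·HCl pH 7.5, 0.2 M NaCl, 5 mM CaCl2, 20 µM ZnSO4, 0.05% Brij 35, 37 °C, 30 min. Fluorogenic Mca-Pro-Leu-Gly-Leu-Dpa-Ala-Arg-NH2 substrate (10 µL of 50 µM into 90 µL) added. Fluorescence (ex 330/em 390 nm) followed at 37 °C. Initial 10-min rates fitted by nonlinear regression for IC50.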

[3] = molecular target: T2, Matrix metalloproteinase-9 (Homo sapiens, UniProt P14780); test: (§1) In vitro inhibition of human Matrix metalloprotease 9
T2 sequence (P14780 whole entry): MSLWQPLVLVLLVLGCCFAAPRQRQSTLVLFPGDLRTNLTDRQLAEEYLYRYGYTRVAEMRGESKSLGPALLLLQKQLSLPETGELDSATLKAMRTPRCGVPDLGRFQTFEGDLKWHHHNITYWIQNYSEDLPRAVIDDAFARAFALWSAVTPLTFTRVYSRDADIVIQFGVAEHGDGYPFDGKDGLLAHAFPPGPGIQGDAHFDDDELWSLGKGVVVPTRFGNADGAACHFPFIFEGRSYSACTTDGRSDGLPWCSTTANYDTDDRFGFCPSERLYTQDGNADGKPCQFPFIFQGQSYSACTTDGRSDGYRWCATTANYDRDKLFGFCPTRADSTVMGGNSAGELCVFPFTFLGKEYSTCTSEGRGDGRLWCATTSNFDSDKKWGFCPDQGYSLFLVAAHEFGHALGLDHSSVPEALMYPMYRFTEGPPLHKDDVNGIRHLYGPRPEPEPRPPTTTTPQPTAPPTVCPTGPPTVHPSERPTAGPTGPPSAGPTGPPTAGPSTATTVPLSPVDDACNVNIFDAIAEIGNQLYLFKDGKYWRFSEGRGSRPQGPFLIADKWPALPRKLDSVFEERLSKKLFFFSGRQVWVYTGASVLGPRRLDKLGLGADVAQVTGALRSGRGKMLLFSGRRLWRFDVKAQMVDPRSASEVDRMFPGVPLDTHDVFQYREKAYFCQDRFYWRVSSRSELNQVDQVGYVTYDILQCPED
Summary of the method: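 Human active MMP-9 (2 nM) preincubated 30 min at 37 °C with inhibitor (10 pM to 1 mM) in 50 mM Tris·HCl pH 7.5, 0.2 M NaCl, 5 mM CaCl2, 20 µM ZnSO4, 0.05% Brij 35. Fluorogenic Mca-Pro-Leu-Gly-Leu-Dpa-Ala-Arg-NH2 substrate added from a 50 µM stock. Fluorescence (ex 330/em 390 nm) followed at 37 °C. Initial 10-min linear rates versus dose; IC50 by nonlinear regression.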

[4] = Partition coefficient (logD7.4); format: physicochemical; conditions: octanol/water, pH 7.4
[5] = molecular target: T1, 72 kDa type IV collagenase; test: In vitro inhibition of human Matrix metalloprotease 2; I.A.=inactive
Summary of the method: (§2)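 Human active enzyme, MMP-2 at 1 nM or MMP-9 at 2 nM, preincubated 30 min at 37 °C with inhibitor (10 pM to 1 mM) in 50 mM Tris·HCl pH 7.5, 0.2 M NaCl, 5 mM CaCl2, 20 µM ZnSO4, 0.05% Brij 35. Mca-PLGL-Dpa-AR-NH2 substrate added, fluorescence followed at 37 °C (ex 330/em 390 nm). Initial 10-min rates fitted by nonlinear regression for IC50.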

[6] = molecular target: T2, Matrix metalloproteinase-9; test: In vitro inhibition of human Matrix metalloprotease 9; I.A.=inactive; summary of the method: as §2
[7] = molecular target: T2, Matrix metalloproteinase-9; test: as §1; remark: listed apart in the source

T1 sequence (P08253 whole entry): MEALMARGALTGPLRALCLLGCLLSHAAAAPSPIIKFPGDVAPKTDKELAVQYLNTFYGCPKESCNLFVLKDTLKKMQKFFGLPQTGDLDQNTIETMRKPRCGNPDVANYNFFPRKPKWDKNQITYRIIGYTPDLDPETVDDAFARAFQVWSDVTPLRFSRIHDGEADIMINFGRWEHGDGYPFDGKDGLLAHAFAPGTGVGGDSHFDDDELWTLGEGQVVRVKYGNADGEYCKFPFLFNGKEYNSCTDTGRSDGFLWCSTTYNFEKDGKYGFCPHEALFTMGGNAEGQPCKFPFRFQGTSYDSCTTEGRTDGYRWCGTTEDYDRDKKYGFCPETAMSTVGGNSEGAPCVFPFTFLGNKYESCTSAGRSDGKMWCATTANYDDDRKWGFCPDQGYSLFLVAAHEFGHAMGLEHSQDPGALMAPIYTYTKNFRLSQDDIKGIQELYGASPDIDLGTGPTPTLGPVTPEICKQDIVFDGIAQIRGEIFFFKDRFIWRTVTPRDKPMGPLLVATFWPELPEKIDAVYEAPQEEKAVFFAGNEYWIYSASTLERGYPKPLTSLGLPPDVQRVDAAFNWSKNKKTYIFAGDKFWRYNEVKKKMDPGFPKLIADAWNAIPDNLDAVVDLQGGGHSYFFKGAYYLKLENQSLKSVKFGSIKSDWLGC

Question: Which Selectivity [1] does the source give for `NCCN1CCN(C2(c3ccc(Oc4ccc(Br)cc4)cc3)C(=O)NC(=O)NC2=O)CC1` here?
Answer: Its Selectivity is 0.71.

Question: And the IC50 [2]?
Answer: The IC50 was 10 nM.

Question: What about the IC50 [3] of the same compound?
Answer: Its IC50 is 14 nM.

Question: And the logD [4]?
Answer: Its logD is 0.78.

Question: With `O=C(O)CCN1CCN(C2(c3ccc(Oc4ccc(Br)cc4)cc3)C(=O)NC(=O)NC2=O)CC1` as the compound, how does the Selectivity [1] read?
Answer: Its Selectivity is 3.3.

Question: And the IC50 [2]?
Answer: Its IC50 is 85 nM.

Question: What about the IC50 [3] of the same compound?
Answer: The IC50 was 26 nM.

Question: And the logD [4]?
Answer: Its logD is 0.81.

Question: With `O=C1NC(=O)C(c2ccc(Oc3ccc(Br)cc3)cc2)C(=O)N1` as the compound, how does the IC50 [2] read?
Answer: Its IC50 is 3700 nM.

Question: And the logD [4]?
Answer: Its logD is 0.41.

Question: With `COc1ccc(Oc2ccc(C3(N4CCN(CCO)CC4)C(=O)NC(=O)NC3=O)cc2)cc1` as the compound, how does the Selectivity [1] read?
Answer: Its Selectivity is 1.5.

Question: What about the logD [4] of the same compound?
Answer: The logD was 1.79.

Question: For `COCCN1CCN(C2(c3ccc(Oc4ccc(OC)cc4)cc3)C(=O)N(C)C(=O)N(C)C2=O)CC1`, which IC50 [5] is on record?
Answer: Its IC50 is “Not Active”.

Question: What about the IC50 [6] of the same compound?
Answer: The IC50 was “Not Active”.

Question: And the logD [4]?
Answer: Its logD is 0.95.

Question: Which Selectivity [1] does the source give for `O=C1NC(=O)C(c2ccc(Oc3ccc(Br)cc3)cc2)(N2CCN(c3ccc(F)cc3)CC2)C(=O)N1` here?
Answer: The Selectivity was 0.63.

Question: What about the logD [4] of the same compound?
Answer: The logD was 6.11.

Question: Which results are given for `O=C1NC(=O)C(c2ccc(Oc3ccc(Br)cc3)cc2)(N2CCN(C(=O)c3cccc(I)c3)CC2)C(=O)N1`?
Answer: Selectivity [1]: 0.75; IC50 [2]: 15 nM; IC50 [3]: 20 nM; logD [4]: 5.86

Question: Which results are given for `O=C1NC(=O)C(c2ccc(Oc3ccc(Br)cc3)cc2)(N2CCN(CCBr)CC2)C(=O)N1`?
Answer: Selectivity [1]: 1.2; IC50 [2]: 30 nM; IC50 [3]: 26 nM; logD [4]: 4.67

Question: What does the source list for `O=C1NC(=O)C(c2ccc(Oc3ccc(Br)cc3)cc2)(N2CCN(c3ccc(I)cc3)CC2)C(=O)N1`?
Answer: Selectivity [1]: 8.6; IC50 [2]: 86 nM; IC50 [3]: 10 nM; logD [4]: 7.22

Question: Which results are given for `O=C1NC(=O)C(c2ccc(Oc3ccc(I)cc3)cc2)(N2CCN(CCO)CC2)C(=O)N1`?
Answer: Selectivity [1]: 3.5; logD [4]: 3.68

Question: Which IC50 [2] does the source give for `CC(C)[C@@H](NS(=O)(=O)c1ccc(C#CCCCC[18F])cc1)C(=O)O` here?
Answer: Its IC50 is 1900 nM.

Question: Which IC50 [2] does the source give for `O=C1NC(=S)NC(=O)C1(c1ccc(Oc2ccc(Br)cc2)cc1)N1CCN(CCO)CC1` here?
Answer: The IC50 was 7.21 nM.

Question: What about the logD [4] of the same compound?
Answer: The logD was 3.85.

Question: Which Selectivity [1] does the source give for `O=C1NC(=O)C(c2ccc(Oc3ccc(Br)cc3)cc2)(N2CCN(CCO)CC2)C(=O)N1` here?
Answer: Its Selectivity is 2.3.

Question: And the logD [4]?
Answer: Its logD is 3.42.

Question: Which results are given for `C[Si](C)(C)c1ccc(N2CCN(C3(c4ccc(Oc5ccc(Br)cc5)cc4)C(=O)NC(=O)NC3=O)CC2)cc1`?
Answer: Selectivity [1]: 2.7; IC50 [2]: 1500 nM; IC50 [3]: 550 nM; logD [4]: 8.32

Question: What does the source list for `CC(C)N1CCN(C2(c3ccc(Oc4ccc(Br)cc4)cc3)C(=O)NC(=O)NC2=O)CC1`?
Answer: Selectivity [1]: 26; logD [4]: 4.47

Question: For `CC(C)[C@@H](NS(=O)(=O)c1ccc(NC(=O)c2ccc(O[11CH3])cc2)cc1)C(=O)O`, which IC50 [7] is on record?
Answer: The IC50 was 200 nM.

Question: What about the IC50 [2] of the same compound?
Answer: Its IC50 is 110 nM.

Question: For `O=C1NC(=O)C(c2ccc(Oc3ccc(Br)cc3)cc2)(N2CCNCC2)C(=O)N1`, which Selectivity [1] is on record?
Answer: The Selectivity was 2.5.

Question: And the IC50 [2]?
Answer: Its IC50 is 5 nM.

Question: What about the IC50 [3] of the same compound?
Answer: The IC50 was 2 nM.

Question: And the logD [4]?
Answer: The logD was 3.04.

Question: With `O=C1NC(=O)C(c2ccc(Oc3ccc(Br)cc3)cc2)(N2CCN(c3ccc([N+](=O)[O-])cc3)CC2)C(=O)N1` as the compound, how does the Selectivity [1] read?
Answer: Its Selectivity is 0.28.

Question: And the IC50 [2]?
Answer: The IC50 was 16 nM.

Question: And the IC50 [3]?
Answer: The IC50 was 57 nM.

Question: And the logD [4]?
Answer: The logD was 6.27.
